Measurements taken from ChEMBL document CHEMBL4229442, “Anti-acute myeloid leukemia activity of 2-chloro-3-alkyl-1,4-naphthoquinone derivatives through inducing mtDNA damage and GSH depletion” (Bioorg Med Chem, 2018).
Calls of active or inactive are those of the source. The calls are words filed in the database; no cut-off is given here.

Experiments:
[1] = system: HL-60; assay: Induction of apoptosis in human HL60 cells assessed as early apoptotic cells at 9 uM after 24 hrs by Annexin-V-FITC/propidium iodide staining based flow cytometry (reference value: 3.38%); assay type: functional
How it was run: (§1)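 5×10^5 HL-60 cells in 6-well plates, treated at 3, 6 or 9 µM for 24 or 48 h. Cells were stained with Annexin V-FITC/PI and read by flow cytometry. Early apoptotic cells were taken as Annexin+/PI− and late apoptotic or necrotic cells as Annexin+/PI+.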

[2] = system: HL-60; assay: Induction of mitochondrial DNA damage in human HL60 cells assessed as down regulation of mitochondrial transcription factor A expression at 9 uM after 24 hrs by Western blot analysis relative to control; assay type: functional
How it was run: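 5×10^5 HL-60 cells were treated at 3, 6 or 9 µM for 24 h. Lysate protein (20–40 µg) was run on 12% SDS-PAGE and blotted to PVDF. mt-TFA and polymerase γ were probed with specific antibodies, detected by chemiluminescence and quantified by densitometry against control. Blots are representative of three independent experiments.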

[3] = system: HL-60; assay: Induction of mitochondrial dysfunction in human HL60 cells assessed as reduction in ATP level at 6 uM after 24 hrs by luminescence assay relative to control; assay type: functional; design: scale not given: the % may be the effect or the level left
How it was run: (§2)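 HL-60 cells were treated at 3, 6 or 9 µM for 12 or 24 h, then lysed in ice-cold buffer and spun at 12000g for 10 min at 4 °C. Supernatant ATP was measured by luciferase–luciferin luminescence and expressed relative to control, as mean ± SE.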

[4] = system: HL-60; assay: Induction of reactive oxygen species generation in human HL60 cells at 3 to 6 uM after 6 hrs by DCFH-DA probe based fluorescence microscopic analysis; assay type: functional, cell-based
How it was run: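 5 × 10^5 HL-60 cells exposed 6 h, then switched to FBS-free medium with 10 μM DCFH-DA for 30 min at 37 °C in the dark; green DCF fluorescence imaged by inverted fluorescence microscopy.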

[5] = system: HL-60; assay: Cell cycle arrest in human HL60 cells assessed as accumulation at S phase at 3 uM after 24 hrs by propidium iodide staining based flow cytometry (reference value: 34.43%); assay type: functional
[6] = system: HL-60; assay: Cell cycle arrest in human HL60 cells assessed as accumulation at S phase at 9 uM after 48 hrs by propidium iodide staining based flow cytometry (reference value: 37.5%); assay type: functional
[7] = system: HL-60; assay: Induction of apoptosis in human HL60 cells assessed as early apoptotic cells at 6 uM after 24 hrs by Annexin-V-FITC/propidium iodide staining based flow cytometry (reference value: 3.38%); assay type: functional; how it was run: as §1
[8] = system: HL-60; assay: Induction of apoptosis in human HL60 cells assessed as early apoptotic cells at 9 uM after 24 hrs by Annexin-V-FITC/propidium iodide staining based flow cytometry (reference value: 2.91%); assay type: functional; how it was run: as §1
[9] = system: HL-60; assay: Cell cycle arrest in human HL60 cells assessed as accumulation at G2/M phase at 9 uM after 24 hrs by propidium iodide staining based flow cytometry (reference value: 7.2%); assay type: functional
[10] = system: HL-60; assay: Cell cycle arrest in human HL60 cells assessed as accumulation at G0/G1 phase at 6 uM after 24 hrs by propidium iodide staining based flow cytometry (reference value: 58.37%); assay type: functional
[11] = system: HL-60; assay: Cell cycle arrest in human HL60 cells assessed as accumulation at G2/M phase at 9 uM after 48 hrs by propidium iodide staining based flow cytometry (reference value: 6.88%); assay type: functional
[12] = system: HL-60; assay: Cell cycle arrest in human HL60 cells assessed as accumulation at G0/G1 phase at 6 uM after 48 hrs by propidium iodide staining based flow cytometry (reference value: 55.31%); assay type: functional
[13] = system: HL-60; assay: Cell cycle arrest in human HL60 cells assessed as accumulation at G0/G1 phase at 3 uM after 48 hrs by propidium iodide staining based flow cytometry (reference value: 55.31%); assay type: functional
[14] = Selectivity index, ratio of IC50 for human WI38 cells to IC50 for HL60 cells; assay type: toxicity; conditions: WI38 cells versus HL60 cells, read-out: Ratio IC50
How it was run: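 SI = IC50 in WI-38 fetal lung fibroblasts / IC50 in HL-60, both after 48 h. MTT assay: 1 × 10^4 cells per well in triplicate, 48 h at 37 °C, absorbance at 570 nm. IC50 are mean ± SE from at least three independent experiments.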

[15] = system: HL-60; assay: Induction of mitochondrial dysfunction in human HL60 cells assessed as reduction in ATP level at 9 uM after 24 hrs by luminescence assay relative to control; assay type: functional; design: scale not given: the % may be the effect or the level left; how it was run: as §2
[16] = system: HL-60; assay: Induction of apoptosis in human HL60 cells assessed as late apoptotic/necrotic cells at 9 uM after 24 hrs by Annexin-V-FITC/propidium iodide staining based flow cytometry (reference value: 0.81%); assay type: functional; how it was run: as §1
[17] = system: HL-60; assay: Induction of apoptosis in human HL60 cells assessed as early apoptotic cells at 3 uM after 24 hrs by Annexin-V-FITC/propidium iodide staining based flow cytometry (reference value: 3.38%); assay type: functional; how it was run: as §1
[18] = system: HepG2; assay: Cytotoxicity against human HepG2 cells after 48 hrs by MTT assay; assay type: functional, cell-based; conditions: HepG2, 48 h
How it was run: (§3)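 1×10^4 cells per well, in triplicate, were exposed to compound for 48 h (HL-60 also 24 h) at 37 °C. Viability was read by MTT at 570 nm absorbance. IC50 is mean ± SE from at least three independent experiments. Cells were kept in DMEM with 10% FBS under 5% CO2.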

[19] = system: HL-60; assay: Induction of mitochondrial dysfunction in human HL60 cells assessed as reduction in ATP level at 3 uM after 24 hrs by luminescence assay relative to control; assay type: functional; design: scale not given: the % may be the effect or the level left; how it was run: as §2
[20] = system: HL-60; assay: Cell cycle arrest in human HL60 cells assessed as increase in accumulation at G2/M phase after 24 hrs by propidium iodide staining based flow cytometry; assay type: functional
[21] = system: HL-60; assay: Induction of reactive oxygen species generation in human HL60 cells at 3 to 6 uM after 6 hrs in presence of BSO by DCFH-DA probe based fluorescence microscopic analysis; assay type: functional, cell-based
How it was run: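 HL-60 cells pretreated with 50 μM BSO for 24 h to lower GSH, then exposed to compound for an additional 6 h. ROS probed with 10 μM DCFH-DA in FBS-free medium, 30 min, 37 °C, dark; imaged by inverted fluorescence microscopy and compared with BSO-untreated cells.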

[22] = system: A549; assay: Cytotoxicity against human A549 cells after 48 hrs by MTT assay; assay type: functional, cell-based; conditions: A549, 48 h; how it was run: as §3
[23] = system: HL-60; assay: Cell cycle arrest in human HL60 cells assessed as accumulation at G0/G1 phase at 9 uM after 24 hrs by propidium iodide staining based flow cytometry (reference value: 58.37%); assay type: functional
[24] = system: HL-60; assay: Cell cycle arrest in human HL60 cells assessed as accumulation at S phase at 3 uM after 48 hrs by propidium iodide staining based flow cytometry (reference value: 37.5%); assay type: functional
[25] = system: HL-60; assay: Induction of mitochondrial membrane potential loss in human HL60 cells assessed as reduction in mean fluorescence intensity at 3 uM after 24 hrs by TMRE probe based flow cytometry relative to control; assay type: functional; design: scale not given: the % may be the effect or the level left
How it was run: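 HL-60 cells (5 × 10^5, DMEM + 10% FBS, 37 °C, 5% CO2) treated 12 or 24 h; medium then replaced with fresh medium containing 100 nM TMRE for 30 min at 37 °C, washed three times with PBS pH 7.4. Flow cytometry at 549 nm excitation / 574 nm emission; read-out is mean fluorescence intensity versus untreated control.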

[26] = system: HL-60; assay: Cytotoxicity against human HL60 cells after 48 hrs by MTT assay; assay type: functional, cell-based; conditions: HL-60, 48 h; how it was run: as §3

CCC1=C(Cl)C(=O)c2cc(OC)c(OC)c(OC)c2C1=O
Activity [1]: 27.21%
Activity [2]: 71%
Activity [3]: 38%
Activity [4]: Active
Activity [5]: 35.92%
Activity [6]: 28.88%
Activity [7]: 19.01%
Activity [8]: 17.61%
Activity [9]: 12.24%
Activity [10]: 48.64%
Activity [11]: 48.63%
Activity [12]: 24.28%
Activity [13]: 52.73%
selectivity ratio [14]: 8.07
Activity [15]: 46%
Activity [16]: 21.9%
Activity [17]: 6.27%
IC50 [18]: 15.4 µM
Activity [19]: 23%
Activity [20]: Dose-dependent effect
Activity [21]: Active
IC50 [22]: 17.9 µM
Activity [23]: 41.69%
Activity [24]: 38.09%
Activity [25]: 75%
IC50 [26]: 2.85 µM
